ChEMBL document CHEMBL5724801, “EUbOPEN Chemogenomics Library - Multiplex” (2024)
Where “and” joins values, the source holds several entries; their conditions need not be identical. Equal values may be shown once.

Legend:
Type in all cases: toxicity, cell-based
[1] = tested on: Fibroblast; assay: Multiplex assay against human fibroblast
Summary of the method: (§1)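 Phenotypes for tubulin, mitochondrial mass and membrane permeability are expressed as per cents of healthy-nucleus cells. Cells were stained live at seeding with Hoechst33342, BioTracker Green Microtubule Cytoskeleton Dye, MitoTracker Red and Annexin V Alexa Fluor 680, then imaged after compound addition on a CQ1 microscope at 37°C and 5% CO2. Machine-learning gating in CellPathfinder separated Hoechst high-intensity objects from normal cells, divided normal cells by nuclear state (healthy, pyknosed, fragmented) and divided pyknosed cells into mitotic or apoptotic.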

[2] = tested on: U2OS; assay: Multiplex assay against U2OS; conditions: human; summary of the method: as §1
[3] = tested on: HEK-293T; assay: Multiplex assay against HEK293T; conditions: human; summary of the method: as §1
[4] = 12 h, 1 µM, compound concentration 1 uM
[5] = 12 h, 10 µM, compound concentration 10 uM
[6] = 24 h, 1 µM, compound concentration 1 uM
[7] = 24 h, 10 µM, compound concentration 10 uM
[8] = 48 h, 1 µM, compound concentration 1 uM
[9] = 48 h, 10 µM, compound concentration 10 uM

O=C(NCc1cccc(O)c1)Nc1nc(-c2ccncc2)cs1
Population Apoptotic (%) [1, 4]: 12.12% and 27.78%
Population Healthy Nuclei (%) [1, 4]: 41.38% and 76.34%
Population Hoechst High Intensity Objects (%) [1, 4]: 0%
Population Membrane Permeable-Phenotype (%) [1, 4]: 4.17% and 1.41%
Population Mitochondria Different-Phenotype (%) [1, 4]: 6.94% and 9.15%
Population Mitotic Cells (%) [1, 4]: 87.88% and 72.22%
Population Normal (%) [1, 4]: 100%
Population Pyknosed Nuclei (%) [1, 4]: 37.93% and 19.35%
Population Tubulin-Different-Phenotype (%) [1, 4]: 8.33% and 6.34%
Total Cell Count [1, 4]: 174 and 186
Population Apoptotic (%) [1, 5]: 9.52% and 18.18%
Population Fragmented Nuclei (%) [1, 5]: 11.37% and 4.05%
Population Healthy Nuclei (%) [1, 5]: 38.86% and 61.26%
Population Hoechst High Intensity Objects (%) [1, 5]: 0%
Population Membrane Permeable-Phenotype (%) [1, 5]: 7.32% and 2.21%
Population Mitochondria Different-Phenotype (%) [1, 5]: 15.85% and 13.97%
Population Mitotic Cells (%) [1, 5]: 90.48% and 81.82%
Population Normal (%) [1, 5]: 100%
Population Pyknosed Nuclei (%) [1, 5]: 49.76% and 34.68%
Population Tubulin-Different-Phenotype (%) [1, 5]: 13.41% and 29.41%
Total Cell Count [1, 5]: 211 and 222
Population Apoptotic (%) [1, 6]: 25.49% and 48.15%
Population Healthy Nuclei (%) [1, 6]: 53.67% and 81.31%
Population Hoechst High Intensity Objects (%) [1, 6]: 0%
Population Membrane Permeable-Phenotype (%) [1, 6]: 3.16% and 0.62%
Population Mitochondria Different-Phenotype (%) [1, 6]: 12.63% and 6.83%
Population Mitotic Cells (%) [1, 6]: 74.51% and 51.85%
Population Normal (%) [1, 6]: 100%
Population Pyknosed Nuclei (%) [1, 6]: 28.81% and 13.64%
Population Tubulin-Different-Phenotype (%) [1, 6]: 11.58% and 6.21%
Total Cell Count [1, 6]: 177 and 198
Population Apoptotic (%) [1, 7]: 13.79% and 23.26%
Population Fragmented Nuclei (%) [1, 7]: 8.5% and 3.62%
Population Healthy Nuclei (%) [1, 7]: 48% and 76.92%
Population Hoechst High Intensity Objects (%) [1, 7]: 0%
Population Membrane Permeable-Phenotype (%) [1, 7]: 0% and 2.94%
Population Mitochondria Different-Phenotype (%) [1, 7]: 7.29% and 8.82%
Population Mitotic Cells (%) [1, 7]: 86.21% and 76.74%
Population Normal (%) [1, 7]: 100%
Population Pyknosed Nuclei (%) [1, 7]: 43.5% and 19.46%
Population Tubulin-Different-Phenotype (%) [1, 7]: 17.71% and 29.41%
Total Cell Count [1, 7]: 200 and 221
Population Apoptotic (%) [1, 8]: 55.56% and 38.46%
Population Fragmented Nuclei (%) [1, 8]: 16.05% and 5.73%
Population Healthy Nuclei (%) [1, 8]: 72.84% and 87.5%
Population Hoechst High Intensity Objects (%) [1, 8]: 0%
Population Membrane Permeable-Phenotype (%) [1, 8]: 0.85% and 0.6%
Population Mitotic Cells (%) [1, 8]: 44.44% and 61.54%
Population Normal (%) [1, 8]: 100%
Population Pyknosed Nuclei (%) [1, 8]: 11.11% and 6.77%
Population Tubulin-Different-Phenotype (%) [1, 8]: 3.39% and 6.55%
Total Cell Count [1, 8]: 162 and 192
Population Apoptotic (%) [1, 9]: 16.67% and 18.42%
Population Healthy Nuclei (%) [1, 9]: 74.44% and 81.61%
Population Hoechst High Intensity Objects (%) [1, 9]: 0%
Population Membrane Permeable-Phenotype (%) [1, 9]: 0.6% and 1.65%
Population Mitochondria Different-Phenotype (%) [1, 9]: 12.05% and 3.3%
Population Mitotic Cells (%) [1, 9]: 83.33% and 81.58%
Population Normal (%) [1, 9]: 100%
Population Pyknosed Nuclei (%) [1, 9]: 13.45% and 17.04%
Total Cell Count [1, 9]: 223
Population Apoptotic (%) [2, 4]: 37.74% and 30.77%
Population Fragmented Nuclei (%) [2, 4]: 4.64% and 3.9%
Population Healthy Nuclei (%) [2, 4]: 83.06% and 79.22%
Population Hoechst High Intensity Objects (%) [2, 4]: 0% and 0.65%
Population Membrane Permeable-Phenotype (%) [2, 4]: 0.84% and 1.64%
Population Mitochondria Different-Phenotype (%) [2, 4]: 0.28% and 9.02%
Population Mitotic Cells (%) [2, 4]: 62.26% and 69.23%
Population Normal (%) [2, 4]: 100% and 99.35%
Population Pyknosed Nuclei (%) [2, 4]: 12.3% and 16.88%
Population Tubulin-Different-Phenotype (%) [2, 4]: 1.96% and 0%
Total Cell Count [2, 4]: 431 and 155
Population Apoptotic (%) [2, 5]: 52.63% and 52.17%
Population Fragmented Nuclei (%) [2, 5]: 2.65% and 6.96%
Population Healthy Nuclei (%) [2, 5]: 82.23% and 73.04%
Population Hoechst High Intensity Objects (%) [2, 5]: 0.26% and 0%
Population Membrane Permeable-Phenotype (%) [2, 5]: 1.61% and 4.76%
Population Mitotic Cells (%) [2, 5]: 47.37% and 47.83%
Population Normal (%) [2, 5]: 99.74% and 100%
Population Pyknosed Nuclei (%) [2, 5]: 15.12% and 20%
Population Tubulin-Different-Phenotype (%) [2, 5]: 2.9% and 0%
Population Apoptotic (%) [2, 6]: 47.5% and 43.18%
Population Fragmented Nuclei (%) [2, 6]: 2.77% and 4.12%
Population Healthy Nuclei (%) [2, 6]: 82.47% and 73.2%
Population Hoechst High Intensity Objects (%) [2, 6]: 0%
Population Membrane Permeable-Phenotype (%) [2, 6]: 1.12% and 3.52%
Population Mitochondria Different-Phenotype (%) [2, 6]: 0% and 5.63%
Population Mitotic Cells (%) [2, 6]: 52.5% and 56.82%
Population Normal (%) [2, 6]: 100%
Population Pyknosed Nuclei (%) [2, 6]: 14.76% and 22.68%
Population Tubulin-Different-Phenotype (%) [2, 6]: 0.67% and 0%
Total Cell Count [2, 6]: 542 and 194
Population Apoptotic (%) [2, 7]: 44.26% and 50%
Population Fragmented Nuclei (%) [2, 7]: 3.67% and 6.77%
Population Healthy Nuclei (%) [2, 7]: 83.15% and 67.67%
Population Hoechst High Intensity Objects (%) [2, 7]: 0%
Population Membrane Permeable-Phenotype (%) [2, 7]: 1.82% and 5.56%
Population Mitotic Cells (%) [2, 7]: 55.74% and 50%
Population Normal (%) [2, 7]: 100%
Population Pyknosed Nuclei (%) [2, 7]: 13.17% and 25.56%
Population Tubulin-Different-Phenotype (%) [2, 7]: 1.82% and 1.11%
Population Apoptotic (%) [2, 8]: 50.98% and 51.79%
Population Fragmented Nuclei (%) [2, 8]: 4.55% and 3.91%
Population Healthy Nuclei (%) [2, 8]: 84.92% and 77.85%
Population Hoechst High Intensity Objects (%) [2, 8]: 0.1% and 0%
Population Membrane Permeable-Phenotype (%) [2, 8]: 0.12% and 2.09%
Population Mitochondria Different-Phenotype (%) [2, 8]: 0% and 3.35%
Population Mitotic Cells (%) [2, 8]: 49.02% and 48.21%
Population Normal (%) [2, 8]: 99.9% and 100%
Population Pyknosed Nuclei (%) [2, 8]: 10.54% and 18.24%
Population Tubulin-Different-Phenotype (%) [2, 8]: 1.22% and 1.26%
Population Apoptotic (%) [2, 9]: 60.92% and 61.11%
Population Fragmented Nuclei (%) [2, 9]: 2.84% and 9.2%
Population Healthy Nuclei (%) [2, 9]: 84.18% and 68.71%
Population Hoechst High Intensity Objects (%) [2, 9]: 0%
Population Membrane Permeable-Phenotype (%) [2, 9]: 1.6% and 6.25%
Population Mitochondria Different-Phenotype (%) [2, 9]: 0% and 18.75%
Population Mitotic Cells (%) [2, 9]: 39.08% and 38.89%
Population Normal (%) [2, 9]: 100%
Population Pyknosed Nuclei (%) [2, 9]: 12.99% and 22.09%
Population Tubulin-Different-Phenotype (%) [2, 9]: 1.24% and 0.89%
Population Apoptotic (%) [3, 4]: 7.14% and 10.34%
Population Fragmented Nuclei (%) [3, 4]: 2.92% and 3.91%
Population Healthy Nuclei (%) [3, 4]: 52.8% and 28.12%
Population Hoechst High Intensity Objects (%) [3, 4]: 0.24% and 0%
Population Membrane Permeable-Phenotype (%) [3, 4]: 0.92% and 0%
Population Mitochondria Different-Phenotype (%) [3, 4]: 22.12% and 19.44%
Population Mitotic Cells (%) [3, 4]: 92.86% and 89.66%
Population Normal (%) [3, 4]: 99.76% and 100%
Population Pyknosed Nuclei (%) [3, 4]: 44.28% and 67.97%
Population Apoptotic (%) [3, 5]: 7.43% and 12.61%
Population Fragmented Nuclei (%) [3, 5]: 2.74% and 5.1%
Population Healthy Nuclei (%) [3, 5]: 52.13% and 34.18%
Population Hoechst High Intensity Objects (%) [3, 5]: 0%
Population Membrane Permeable-Phenotype (%) [3, 5]: 4.09% and 0%
Population Mitochondria Different-Phenotype (%) [3, 5]: 19.88% and 13.43%
Population Mitotic Cells (%) [3, 5]: 92.57% and 87.39%
Population Normal (%) [3, 5]: 100%
Population Pyknosed Nuclei (%) [3, 5]: 45.12% and 60.71%
Total Cell Count [3, 5]: 328 and 196
Population Apoptotic (%) [3, 6]: 13.54% and 22%
Population Fragmented Nuclei (%) [3, 6]: 2.1% and 4.17%
Population Healthy Nuclei (%) [3, 6]: 77.73% and 54.17%
Population Hoechst High Intensity Objects (%) [3, 6]: 0%
Population Membrane Permeable-Phenotype (%) [3, 6]: 0.54% and 0%
Population Mitochondria Different-Phenotype (%) [3, 6]: 3.78% and 6.15%
Population Mitotic Cells (%) [3, 6]: 86.46% and 78%
Population Normal (%) [3, 6]: 100%
Population Pyknosed Nuclei (%) [3, 6]: 20.17% and 41.67%
Population Tubulin-Different-Phenotype (%) [3, 6]: 3.51% and 9.23%
Population Apoptotic (%) [3, 7]: 12.64% and 13.27%
Population Fragmented Nuclei (%) [3, 7]: 3.74%
Population Healthy Nuclei (%) [3, 7]: 72.99% and 50.47%
Population Hoechst High Intensity Objects (%) [3, 7]: 0% and 0.93%
Population Membrane Permeable-Phenotype (%) [3, 7]: 1.1% and 0%
Population Mitochondria Different-Phenotype (%) [3, 7]: 5.86% and 10.19%
Population Mitotic Cells (%) [3, 7]: 87.36% and 86.73%
Population Normal (%) [3, 7]: 100% and 99.07%
Population Pyknosed Nuclei (%) [3, 7]: 23.26% and 45.79%
Population Tubulin-Different-Phenotype (%) [3, 7]: 5.86% and 3.7%
Total Cell Count [3, 7]: 374 and 216
Population Apoptotic (%) [3, 8]: 17.39% and 25%
Population Fragmented Nuclei (%) [3, 8]: 2.27% and 10.14%
Population Healthy Nuclei (%) [3, 8]: 86.57% and 68.24%
Population Hoechst High Intensity Objects (%) [3, 8]: 0.16% and 0.67%
Population Membrane Permeable-Phenotype (%) [3, 8]: 5.42% and 4.95%
Population Mitochondria Different-Phenotype (%) [3, 8]: 14.95% and 15.84%
Population Mitotic Cells (%) [3, 8]: 82.61% and 75%
Population Normal (%) [3, 8]: 99.84% and 99.33%
Population Pyknosed Nuclei (%) [3, 8]: 11.17% and 21.62%
Population Apoptotic (%) [3, 9]: 22.81% and 34.48%
Population Fragmented Nuclei (%) [3, 9]: 4.16% and 5.49%
Population Healthy Nuclei (%) [3, 9]: 85.07% and 70.04%
Population Hoechst High Intensity Objects (%) [3, 9]: 0.19% and 0%
Population Membrane Permeable-Phenotype (%) [3, 9]: 4% and 0.6%
Population Mitochondria Different-Phenotype (%) [3, 9]: 19.78% and 24.1%
Population Mitotic Cells (%) [3, 9]: 77.19% and 65.52%
Population Normal (%) [3, 9]: 99.81% and 100%
Population Pyknosed Nuclei (%) [3, 9]: 10.78% and 24.47%
Population Tubulin-Different-Phenotype (%) [3, 9]: 0.89% and 5.42%
Total Cell Count [3, 9]: 530 and 237
